Measured values: ChEMBL document CHEMBL4118021, “Studies of TAK1-centered polypharmacology with novel covalent TAK1 inhibitors” (Bioorg Med Chem, 2017)

How the values were obtained:
[1] = target: T1, Mixed lineage kinase domain-like protein (Homo sapiens) (UniProt Q8NB16); experiment: Inhibition of MLKL in human SKCO1 cells at 1 uM after 4 hrs using biotin labeled APVAIKVFK probe by mass-spectrometric analysis relative to control; assay type: cell-based
T1 sequence (whole entry): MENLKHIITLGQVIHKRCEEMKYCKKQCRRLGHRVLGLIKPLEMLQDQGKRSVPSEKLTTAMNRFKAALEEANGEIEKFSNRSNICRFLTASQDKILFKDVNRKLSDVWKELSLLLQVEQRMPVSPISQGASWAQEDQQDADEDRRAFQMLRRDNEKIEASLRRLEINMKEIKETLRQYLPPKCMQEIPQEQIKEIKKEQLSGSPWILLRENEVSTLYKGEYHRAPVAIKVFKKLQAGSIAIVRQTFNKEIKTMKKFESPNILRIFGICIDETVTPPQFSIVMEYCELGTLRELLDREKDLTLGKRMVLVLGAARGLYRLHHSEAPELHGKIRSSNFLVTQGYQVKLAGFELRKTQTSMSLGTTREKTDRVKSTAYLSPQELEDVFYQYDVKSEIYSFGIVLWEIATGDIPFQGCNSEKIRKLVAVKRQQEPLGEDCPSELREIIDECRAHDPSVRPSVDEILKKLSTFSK

[2] = target: Ribosomal protein S6 kinase alpha-4 (Homo sapiens) (UniProt O75676); experiment: Inhibition of MSK2 domain1 in human SKCO1 cells at 1 uM after 4 hrs using biotin labeled DLKLENVLLDSEGHIVLTDFGLSK probe by mass-spectrometric analysis relative to control; assay type: cell-based
Chain of Ribosomal protein S6 kinase alpha-4 (Homo sapiens) (O75676 whole entry, looked up, the tested form may be a part): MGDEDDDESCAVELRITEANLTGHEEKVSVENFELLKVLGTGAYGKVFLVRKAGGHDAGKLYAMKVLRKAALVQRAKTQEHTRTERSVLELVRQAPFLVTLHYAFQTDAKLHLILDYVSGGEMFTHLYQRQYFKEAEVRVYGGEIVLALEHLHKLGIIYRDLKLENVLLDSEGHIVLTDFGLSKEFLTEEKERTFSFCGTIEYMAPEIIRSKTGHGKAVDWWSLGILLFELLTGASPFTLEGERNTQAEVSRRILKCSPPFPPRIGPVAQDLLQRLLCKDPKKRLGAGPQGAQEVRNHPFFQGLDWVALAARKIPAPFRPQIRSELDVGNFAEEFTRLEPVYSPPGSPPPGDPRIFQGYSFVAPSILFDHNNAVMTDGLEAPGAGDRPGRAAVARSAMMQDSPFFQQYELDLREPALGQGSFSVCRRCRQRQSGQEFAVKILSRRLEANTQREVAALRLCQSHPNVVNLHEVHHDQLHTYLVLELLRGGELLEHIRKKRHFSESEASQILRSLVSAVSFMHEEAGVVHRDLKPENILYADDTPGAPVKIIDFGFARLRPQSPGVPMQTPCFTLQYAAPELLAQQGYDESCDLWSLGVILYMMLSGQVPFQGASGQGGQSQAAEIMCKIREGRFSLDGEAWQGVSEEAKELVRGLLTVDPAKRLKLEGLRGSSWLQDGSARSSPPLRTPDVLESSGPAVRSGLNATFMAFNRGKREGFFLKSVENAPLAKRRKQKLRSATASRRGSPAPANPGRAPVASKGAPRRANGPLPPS

[3] = target: T2, Inhibitor of nuclear factor kappa-B kinase subunit beta (Homo sapiens) (UniProt O14920); experiment: Inhibition of IKKb in human SKCO1 cells at 1 uM after 4 hrs using biotin labeled DLKPENIVLQQGEQR probe by mass-spectrometric analysis relative to control; assay type: cell-based
T2 sequence (whole entry): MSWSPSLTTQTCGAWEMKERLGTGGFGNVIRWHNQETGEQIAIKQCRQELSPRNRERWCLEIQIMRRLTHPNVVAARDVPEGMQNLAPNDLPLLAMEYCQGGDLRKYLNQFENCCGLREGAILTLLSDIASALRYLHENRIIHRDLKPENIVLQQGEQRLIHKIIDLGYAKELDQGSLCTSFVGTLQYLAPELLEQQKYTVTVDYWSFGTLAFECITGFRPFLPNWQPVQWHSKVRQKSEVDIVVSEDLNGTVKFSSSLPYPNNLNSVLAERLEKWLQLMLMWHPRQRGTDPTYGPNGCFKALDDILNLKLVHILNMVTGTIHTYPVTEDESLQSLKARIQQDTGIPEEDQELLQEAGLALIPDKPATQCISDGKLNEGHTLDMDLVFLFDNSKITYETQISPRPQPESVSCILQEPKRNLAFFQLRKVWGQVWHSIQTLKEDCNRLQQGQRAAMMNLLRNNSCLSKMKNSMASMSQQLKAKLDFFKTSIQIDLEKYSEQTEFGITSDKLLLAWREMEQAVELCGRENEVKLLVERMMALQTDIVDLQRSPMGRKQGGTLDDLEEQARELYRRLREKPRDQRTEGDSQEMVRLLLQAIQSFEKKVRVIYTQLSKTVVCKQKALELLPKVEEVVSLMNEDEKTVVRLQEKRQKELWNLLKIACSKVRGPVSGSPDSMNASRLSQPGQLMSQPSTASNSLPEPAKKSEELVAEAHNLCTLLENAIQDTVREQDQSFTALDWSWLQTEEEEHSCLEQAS

[4] = target: Cyclin-dependent kinase 18 (Homo sapiens) (UniProt Q07002); experiment: Inhibition of PCTAIRE3 in human SKCO1 cells at 1 uM after 4 hrs using biotin labeled DLKPQNLLINER probe by mass-spectrometric analysis relative to control; assay type: cell-based
Chain of Cyclin-dependent kinase 18 (Homo sapiens) (Q07002 whole entry): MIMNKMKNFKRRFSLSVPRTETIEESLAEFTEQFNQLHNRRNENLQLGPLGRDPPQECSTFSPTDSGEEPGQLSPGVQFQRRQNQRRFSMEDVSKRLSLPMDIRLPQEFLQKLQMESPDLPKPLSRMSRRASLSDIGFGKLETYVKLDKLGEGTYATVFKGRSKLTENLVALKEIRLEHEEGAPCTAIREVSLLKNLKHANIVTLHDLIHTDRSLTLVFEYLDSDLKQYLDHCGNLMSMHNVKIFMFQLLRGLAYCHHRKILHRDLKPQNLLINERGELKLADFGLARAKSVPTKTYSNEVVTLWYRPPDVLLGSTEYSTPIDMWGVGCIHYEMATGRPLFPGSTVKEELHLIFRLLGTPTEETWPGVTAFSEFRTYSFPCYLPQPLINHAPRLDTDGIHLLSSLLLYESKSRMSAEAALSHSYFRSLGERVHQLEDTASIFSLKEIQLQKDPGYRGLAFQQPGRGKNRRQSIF
Procedure, shortened: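 Live SK-CO-1 cells exposed to compound at 1 μM or DMSO for 4 h (KiNativ). Lysates then labeled with lysine-reactive ATP/ADP-biotin probe, and probe-labeled kinase peptides quantified by mass spectrometry. Percent inhibition of probe-dependent recovery calculated relative to DMSO-treated cells.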

[5] = target: Aurora kinase A (Homo sapiens) (UniProt O14965); experiment: Inhibition of AurA in human SKCO1 cells at 1 uM after 4 hrs using biotin labeled DIKPENLLLGSAGELK probe by mass-spectrometric analysis relative to control
Chain of Aurora kinase A (Homo sapiens) (O14965 whole entry, looked up): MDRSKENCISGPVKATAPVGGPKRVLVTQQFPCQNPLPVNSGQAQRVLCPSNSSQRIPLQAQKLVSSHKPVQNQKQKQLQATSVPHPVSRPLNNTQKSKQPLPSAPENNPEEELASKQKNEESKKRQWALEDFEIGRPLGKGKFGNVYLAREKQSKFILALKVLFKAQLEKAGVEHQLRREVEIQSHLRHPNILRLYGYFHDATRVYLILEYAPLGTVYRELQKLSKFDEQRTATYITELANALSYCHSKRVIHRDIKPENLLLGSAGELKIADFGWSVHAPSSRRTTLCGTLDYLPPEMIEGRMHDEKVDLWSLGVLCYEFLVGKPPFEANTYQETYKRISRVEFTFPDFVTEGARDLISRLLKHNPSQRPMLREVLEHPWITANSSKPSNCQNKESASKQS

[6] = target: T3, Serine/threonine-protein kinase LATS2 (Homo sapiens) (UniProt Q9NRM7); experiment: Inhibition of LATS2 in human SKCO1 cells at 1 uM after 4 hrs using biotin labeled DIKPDNILIDLDGHIK probe by mass-spectrometric analysis relative to control; assay type: cell-based
T3 sequence (whole entry): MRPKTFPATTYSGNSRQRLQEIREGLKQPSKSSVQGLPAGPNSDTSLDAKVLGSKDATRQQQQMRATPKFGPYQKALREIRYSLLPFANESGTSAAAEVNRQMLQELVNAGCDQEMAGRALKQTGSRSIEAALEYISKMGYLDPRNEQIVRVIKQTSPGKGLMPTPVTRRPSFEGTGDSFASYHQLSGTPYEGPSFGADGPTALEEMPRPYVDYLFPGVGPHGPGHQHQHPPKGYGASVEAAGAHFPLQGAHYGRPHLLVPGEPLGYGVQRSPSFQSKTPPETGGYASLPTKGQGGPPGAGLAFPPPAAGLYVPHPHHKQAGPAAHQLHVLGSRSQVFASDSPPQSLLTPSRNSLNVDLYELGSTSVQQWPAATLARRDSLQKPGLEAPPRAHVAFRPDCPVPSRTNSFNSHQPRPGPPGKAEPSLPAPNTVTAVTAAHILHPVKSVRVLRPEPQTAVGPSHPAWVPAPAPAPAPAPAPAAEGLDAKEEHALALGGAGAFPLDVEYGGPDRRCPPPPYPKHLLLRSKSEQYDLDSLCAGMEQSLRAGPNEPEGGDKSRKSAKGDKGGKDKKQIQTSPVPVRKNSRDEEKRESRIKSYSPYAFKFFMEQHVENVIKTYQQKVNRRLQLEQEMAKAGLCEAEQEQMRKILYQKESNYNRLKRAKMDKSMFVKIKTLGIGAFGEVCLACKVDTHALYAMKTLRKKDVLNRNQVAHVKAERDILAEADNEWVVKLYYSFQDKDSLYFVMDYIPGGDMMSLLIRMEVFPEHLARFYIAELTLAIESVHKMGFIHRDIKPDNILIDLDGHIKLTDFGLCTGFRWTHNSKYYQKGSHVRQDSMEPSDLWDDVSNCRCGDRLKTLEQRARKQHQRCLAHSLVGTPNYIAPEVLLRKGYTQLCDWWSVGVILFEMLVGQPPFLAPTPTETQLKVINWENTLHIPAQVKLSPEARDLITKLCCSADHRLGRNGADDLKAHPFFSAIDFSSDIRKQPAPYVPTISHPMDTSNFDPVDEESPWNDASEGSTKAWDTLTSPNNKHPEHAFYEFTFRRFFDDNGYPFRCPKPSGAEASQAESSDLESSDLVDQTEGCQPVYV

Structure (SMILES) | inhibition [1] | inhibition [2] | inhibition [3] | inhibition [4] | inhibition [5] | inhibition [6]
C=CC(=O)Nc1ccccc1Nc1nc(Nc2ccc(N3CCN(C)CC3)cc2)ncc1Cl | 52.3% | 24.5% | 15.3% | -3.2% | 89.1% | 40.7%
COc1cc(O)c2c(c1)/C=C/C[C@H](O)[C@H](O)C(=O)/C=C\C[C@H](C)OC2=O | 56.6% | 39.8% | -3% | -6.3% | 56.3% | -0.3%
C=CC(=O)Nc1ccccc1Oc1nc(Nc2cnn(CCOC)c2)ncc1Cl | 53.7% | 10.4% | -9% | -5.9% | 48.4% | 6.7%
